ChEMBL document CHEMBL1136179, “Prolylisoxazoles: potent inhibitors of prolyloligopeptidase with antitrypanosomal activity” (Bioorg Med Chem Lett, 2003)
Values after ≈ are worked out from the molar mass of the structure shown.

What was measured:
Leishmania donovani [1] = experiment: Antiprotozoal activity against Leishmania donovani L82 was determined; type: functional; details: read-out: ED50 (the source's name)
Method in brief: (§1)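 Leishmania donovani strain L82 was tested against test compounds, with pentostam as the reference drug.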

KB [2] = experiment: Toxicity in T. b. rhodesiense STIB900 infected KB cells; type: functional; details: Homo sapiens, read-out: ED50 (the source's name)
Method in brief: (§2)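 Cytotoxicity was measured on KB cells, with podophyllotoxin as the reference drug.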

KB [3] = experiment: Toxicity in Trypanosoma cruzi Lac Z infected KB cells; type: functional; details: Homo sapiens, read-out: ED50 (the source's name); method in brief: as §2
KB [4] = experiment: Toxicity in Leishmania donovani L82 infected KB cells; type: functional; details: Homo sapiens, read-out: ED50 (the source's name); method in brief: as §2
Leishmania donovani [5] = experiment: Antiprotozoal activity against Leishmania donovani L82 at a dose of 30 ug/mL. Compound was toxic to host macrophages; type: functional; method in brief: as §1
Leishmania donovani [6] = experiment: Antiprotozoal activity against Leishmania donovani L82 at a dose of 3 ug/mL.; type: functional; method in brief: as §1
Leishmania donovani [7] = experiment: Antiprotozoal activity against Leishmania donovani L82 at a dose of 10 ug/mL.; type: functional; method in brief: as §1
Trypanosoma cruzi [8] = experiment: Antiprotozoal activity against Trypanosoma cruzi Lac Z was determined; type: functional; details: read-out: ED50 (the source's name)
Method in brief: (§3)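 Trypanosoma cruzi of the Lac Z strain was tested, with benznidazol as the reference drug.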

[9] = tested on: Trypanosoma brucei rhodesiense; experiment: Antiprotozoal activity against T. b. rhodesiense STIB900 at a dose of 10 ug/mL.; type: functional
Method in brief: (§4)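 Trypanosoma brucei rhodesiense strain STIB900 was tested, with pentamidine as the reference drug.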

[10] = tested on: Trypanosoma brucei rhodesiense; experiment: Antiprotozoal activity against T. b. rhodesiense STIB900 at a dose of 1 ug/mL.; type: functional; method in brief: as §4
[11] = tested on: Trypanosoma brucei rhodesiense; experiment: Antiprotozoal activity against T. b. rhodesiense STIB900 at a dose of 3 ug/mL.; type: functional; method in brief: as §4
[12] = tested on: Trypanosoma brucei rhodesiense; experiment: Antiprotozoal activity against T. b. rhodesiense STIB900 was determined; type: functional; details: read-out: ED50 (the source's name); method in brief: as §4
Trypanosoma cruzi [13] = experiment: Antiprotozoal activity against Trypanosoma cruzi Lac Z at a dose of 1 ug/mL.; type: functional; method in brief: as §3
Trypanosoma cruzi [14] = experiment: Antiprotozoal activity against Trypanosoma cruzi Lac Z at a dose of 30 ug/mL. Compound was toxic to host macrophages; type: functional; method in brief: as §3
Trypanosoma cruzi [15] = experiment: Antiprotozoal activity against Trypanosoma cruzi Lac Z at a dose of 3 ug/mL.; type: functional; method in brief: as §3
Trypanosoma cruzi [16] = experiment: Antiprotozoal activity against Trypanosoma cruzi Lac Z at a dose of 10 ug/mL.; type: functional; method in brief: as §3
[17] = tested on: Trypanosoma brucei rhodesiense; experiment: Antiprotozoal activity against T. b. rhodesiense STIB900 at a dose of 30 ug/mL
Prolyl endopeptidase = target: T1, Prolyl endopeptidase (Homo sapiens, UniProt P48147); experiment: In vitro inhibitory activity determined against prolyl oligopeptidase (PO) in human; Moderately active
T1 sequence (P48147 whole entry): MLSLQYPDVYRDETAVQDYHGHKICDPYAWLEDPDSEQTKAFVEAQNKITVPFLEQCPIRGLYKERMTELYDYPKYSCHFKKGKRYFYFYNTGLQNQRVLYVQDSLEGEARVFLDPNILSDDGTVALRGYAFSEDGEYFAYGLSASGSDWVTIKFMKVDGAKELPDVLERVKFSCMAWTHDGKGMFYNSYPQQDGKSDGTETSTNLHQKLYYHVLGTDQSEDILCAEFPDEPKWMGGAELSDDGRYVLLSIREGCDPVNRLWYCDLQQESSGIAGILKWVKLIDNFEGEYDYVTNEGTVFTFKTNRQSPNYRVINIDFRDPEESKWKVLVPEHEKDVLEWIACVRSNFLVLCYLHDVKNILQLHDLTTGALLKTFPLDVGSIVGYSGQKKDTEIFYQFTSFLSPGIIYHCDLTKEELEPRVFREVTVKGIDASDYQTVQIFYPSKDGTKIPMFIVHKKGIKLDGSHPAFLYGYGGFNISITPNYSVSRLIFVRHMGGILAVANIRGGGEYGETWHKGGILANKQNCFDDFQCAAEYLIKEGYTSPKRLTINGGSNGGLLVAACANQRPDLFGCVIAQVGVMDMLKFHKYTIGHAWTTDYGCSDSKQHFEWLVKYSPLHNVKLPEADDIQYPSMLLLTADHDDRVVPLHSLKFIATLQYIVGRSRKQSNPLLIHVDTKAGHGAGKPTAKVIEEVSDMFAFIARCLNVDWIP

Leishmania donovani [18] = experiment: Antiprotozoal activity against Leishmania donovani was determined; details: read-out: ED50
KB [19] = experiment: Toxicity in Leishmania donovani infected KB cells; type: functional; details: Homo sapiens, read-out: ED50 (the source's name); method in brief: as §2
KB [20] = experiment: Toxicity in Trypanosoma cruzi infected KB cells; type: functional; details: Homo sapiens, read-out: ED50 (the source's name); method in brief: as §2
Leishmania donovani [21] = experiment: Antiprotozoal activity against Leishmania donovani at a dose of 10 ug/mL.; type: functional; method in brief: as §1
Leishmania donovani [22] = experiment: Antiprotozoal activity against Leishmania donovani at a dose of 30 ug/mL. Compound was toxic to host macrophages; type: functional; method in brief: as §1
Leishmania donovani [23] = experiment: Antiprotozoal activity against Leishmania donovani at a dose of 3 ug/mL.; type: functional; method in brief: as §1
Trypanosoma cruzi [24] = experiment: Antiprotozoal activity against Trypanosoma cruzi was determined; type: functional; details: read-out: ED50 (the source's name); method in brief: as §3
[25] = tested on: Trypanosoma brucei rhodesiense; experiment: Antiprotozoal activity against T. b. rhodesiense at a dose of 10 ug/mL.; type: functional; method in brief: as §4
[26] = tested on: Trypanosoma brucei rhodesiense; experiment: Antiprotozoal activity against T. b. rhodesiense at a dose of 1 ug/mL.; type: functional; method in brief: as §4
[27] = tested on: Trypanosoma brucei rhodesiense; experiment: Antiprotozoal activity against T. b. rhodesiense at a dose of 3 ug/mL.; type: functional; method in brief: as §4
[28] = tested on: Trypanosoma brucei rhodesiense; experiment: Antiprotozoal activity against T. b. rhodesiense was determined; type: functional; details: read-out: ED50 (the source's name); method in brief: as §4
Trypanosoma cruzi [29] = experiment: Antiprotozoal activity against Trypanosoma cruzi at a dose of 10 ug/mL.; type: functional; method in brief: as §3
Trypanosoma cruzi [30] = experiment: Antiprotozoal activity against Trypanosoma cruzi at a dose of 1 ug/mL.; type: functional; method in brief: as §3
Trypanosoma cruzi [31] = experiment: Antiprotozoal activity against Trypanosoma cruzi at a dose of 30 ug/mL. Compound was toxic to host macrophages; type: functional; method in brief: as §3
Trypanosoma cruzi [32] = experiment: Antiprotozoal activity against Trypanosoma cruzi at a dose of 3 ug/mL.; type: functional; method in brief: as §3
KB [33] = experiment: Toxicity in T. b. rhodesiense infected KB cells; type: functional; details: Homo sapiens, read-out: ED50 (the source's name); method in brief: as §2
[34] = tested on: Trypanosoma brucei rhodesiense; experiment: Antiprotozoal activity against T. b. rhodesiense at a dose of 30 ug/mL

## O=C(c1cc(COCc2ccccc2)on1)[C@@H]1CCCN1C(=O)[C@@H]1CCCN1C(=O)CCCc1ccccc1
Leishmania donovani [1]
  EC50: 13.1 µg/mL (≈ 24.7 µM)
KB [2]
  EC50: > 300 µg/mL
KB [3]
  EC50: > 300 µg/mL
KB [4]
  EC50: > 300 µg/mL
Leishmania donovani [5]
  inhibition at 30 µg/mL: 100%
Leishmania donovani [6]
  inhibition at 3 µg/mL: 0%
Leishmania donovani [7]
  inhibition at 10 µg/mL: 6.9%
Trypanosoma cruzi [8]
  EC50: 4.7 µg/mL (≈ 8.87 µM)
[9]
  inhibition at 10 µg/mL: 95.5%
[10]
  inhibition at 1 µg/mL: 0.9%
[11]
  inhibition at 3 µg/mL: 6.9%
[12]
  EC50: 5.5 µg/mL (≈ 10.4 µM)
Trypanosoma cruzi [13]
  inhibition at 1 µg/mL: 16%
Trypanosoma cruzi [14]
  inhibition at 30 µg/mL: 86.7%
Trypanosoma cruzi [15]
  inhibition at 3 µg/mL: 42.6%
Trypanosoma cruzi [16]
  inhibition at 10 µg/mL: 69.4%
[17]
  inhibition at 30 µg/mL: 99.9%

## COC(=O)c1onc(C(=O)[C@@H]2CCCN2C(=O)[C@@H]2CCCN2C(=O)OCc2ccccc2)c1C(=O)OC
Prolyl endopeptidase
  IC50: > 1000 nM

## O=C(c1cc(-c2ccccc2)on1)[C@@H]1CCCN1C(=O)[C@@H]1CCCN1C(=O)OCc1ccccc1
Leishmania donovani [18]
  EC50: 13.5 µg/mL (≈ 28.5 µM)
KB [19]
  EC50: 23 µg/mL (≈ 48.6 µM)
KB [20]
  EC50: 23 µg/mL (≈ 48.6 µM)
Leishmania donovani [21]
  inhibition at 10 µg/mL: 1.8%
Leishmania donovani [22]
  inhibition at 30 µg/mL: 100%
Leishmania donovani [23]
  inhibition at 3 µg/mL: 0%
Trypanosoma cruzi [24]
  EC50: 6.7 µg/mL (≈ 14.1 µM)
[25]
  inhibition at 10 µg/mL: 99.8%
[26]
  inhibition at 1 µg/mL: 7.7%
[27]
  inhibition at 3 µg/mL: 83.4%
[28]
  EC50: 2.2 µg/mL (≈ 4.65 µM)
Trypanosoma cruzi [29]
  inhibition at 10 µg/mL: 59.9%
Trypanosoma cruzi [30]
  inhibition at 1 µg/mL: 10.8%
Trypanosoma cruzi [31]
  inhibition at 30 µg/mL: 86.7%
Trypanosoma cruzi [32]
  inhibition at 3 µg/mL: 29%
KB [33]
  EC50: 23 µg/mL (≈ 48.6 µM)
[34]
  inhibition at 30 µg/mL: 99.9%
